Activity calls are given as the source filed them. The rule behind the calls is not given here. Where a SMILES comes first, the peptide text is derived from it. Bridges are numbered along the chain shown (N, C = ends). [ ]: non-standard residue; d: D form. 2Nal = N[C@@H](Cc1ccc2ccccc2c1)C(=O)O; Cit = NC(=O)NCCC[C@H](N)C(=O)O
Key:
[1] = target: T1, C-X-C chemokine receptor type 4 (Homo sapiens, UniProt P61073); assay: Antagonist activity at CXCR4 in human MDA-MB-231 cells assessed as inhibition of CXCL12-mediated cell invasion at 10 nM by […] cell invasion assay; type: functional, cell-based
[2] = target: T1, C-X-C chemokine receptor type 4; assay: Displacement of biotinylated-TN14003 from CXCL12 binding site of CXCR4 in human MDA-MB-231 cells assessed as concentration required to inhibit >50% using rhodamine staining; type: cell-based
In short: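 MDA-MB-231 cells preincubated with compound at 1, 10, 100, 1000 nM, fixed in 4% formaldehyde, incubated with 50 nM biotinylated peptide antagonist then streptavidin-rhodamine; EC is lowest concentration blocking >50% of binding.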

[3] = target: T1, C-X-C chemokine receptor type 4; assay: Antagonist activity at CXCR4 in human MDA-MB-231 cells assessed as inhibition of CXCL12-mediated cell invasion at 100 nM by […] cell invasion assay; type: functional, cell-based
Mus musculus [4] = assay: Antiinflammatory activity in C57BL/6L mouse assessed as inhibition of carrageenan-induced paw edema at 10 mg/kg, ip administered 30 mins before carrageenan challenge measured after 76 hrs; type: functional; settings: for inhibition in vivo at 10 mg/kg: route intraperitoneal
[5] = target: C-C chemokine receptor type 5 (Homo sapiens) (UniProt P51681); assay: Antagonist activity at human CCR5 expressed in human U87 cells expressing CD4 assessed as inhibition of CCL5-induced cAMP production pretreated for 15 mins before forskolin challenge by TR-FRET analysis; type: functional, cell-based; settings: U-87MG ATCC
In short: (§1)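 U87CD4CCR3 or U87CD4CCR5 cells pretreated with compound 15 min at room temperature, then stimulated with 150 ng/mL CCL5 in presence of 5 µM forskolin; cAMP measured by TR-FRET LANCE kit.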

[6] = target: T2, C-C chemokine receptor type 3 (Homo sapiens) (UniProt P51677); assay: Antagonist activity at human CCR3 expressed in human U87 cells expressing CD4 assessed as inhibition of CCL5-induced cAMP production pretreated for 15 mins before forskolin challenge by TR-FRET analysis; type: functional, cell-based; settings: U-87MG ATCC; in short: as §1
T2 sequence (whole entry): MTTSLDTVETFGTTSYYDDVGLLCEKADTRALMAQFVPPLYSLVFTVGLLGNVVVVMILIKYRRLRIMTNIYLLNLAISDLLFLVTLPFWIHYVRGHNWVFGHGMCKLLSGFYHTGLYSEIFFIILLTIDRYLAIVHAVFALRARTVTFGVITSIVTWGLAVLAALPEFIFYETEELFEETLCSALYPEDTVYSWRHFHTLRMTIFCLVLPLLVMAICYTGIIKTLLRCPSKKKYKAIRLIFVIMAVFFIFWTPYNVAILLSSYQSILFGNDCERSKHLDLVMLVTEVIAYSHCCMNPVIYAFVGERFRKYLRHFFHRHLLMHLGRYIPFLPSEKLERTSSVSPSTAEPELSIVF

[7] = target: T1, C-X-C chemokine receptor type 4; assay: Antagonist activity at human CXCR4 expressed in human U87 cells expressing CD4 assessed as inhibition of CXCL12-induced cAMP production pretreated for 15 mins before forskolin challenge by TR-FRET analysis; type: functional, cell-based, U-87MG ATCC
[8] = Half life in iv dosed mouse; type: ADME, organism-based; settings: in vivo
Mus musculus [9] = assay: Protection against bleomycin-induced lung injury in mouse assessed as decrease in interstitial structural distortion at 10 mg/kg, ip administered 1 day before bleomycin treatment and daily for 20 days by hematoxylin and eosin staining; type: functional, organism-based; design: dose 10 mg/kg
In short: (§2)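 Mice, 10/group, anesthetized with isoflurane; 4 U/kg bleomycin in 100 µL PBS instilled intratracheally. Dosing i.p. (10 mg/kg, 300 µg/kg, or saline) from 1 day before bleomycin, daily for 20 days. Lungs harvested day 20, H&E-stained sections examined microscopically.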

Mus musculus [10] = assay: Protection against bleomycin-induced lung injury in mouse assessed as decrease in lung fibrosis at 10 mg/kg, ip administered 1 day before bleomycin treatment and daily for 20 days by hematoxylin and eosin staining; type: functional; design: scale not given: the % may be the effect or the level left; settings: route intraperitoneal; in short: as §2
MDA-MB-231 [11] = assay: Antiangiogenic activity against human MDA-MB-231 cells xenografted in nude mouse assessed as hemoglobin level at 10 mg/kg, sc measured after 10 days by […] plug assay; type: functional; settings: route subcutaneous; for inhibition in vivo at 10 mg/kg: Mus musculus, MDA-MB-231, sc, 240 h
In short: (§3)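 Nude mice, two s.c. flank plugs each (6 mice/group): 2×10^5 MDA-MB-231 cells in 0.5 mL growth factor-reduced Matrigel with compound mixed at 1 µM. From next day, daily s.c. dosing between plugs (10 mg/kg; peptide 300 µg/kg). Day 10 plugs excised, homogenized in water; supernatant with Drabkin's solution, 52 °C 10 min then RT 20 min, A540.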

Mus musculus [12] = assay: Protection against bleomycin-induced lung injury in mouse assessed as decrease in alveolar structural distortion at 10 mg/kg, ip administered 1 day before bleomycin treatment and daily for 20 days by hematoxylin and eosin staining; type: functional, organism-based; design: dose 10 mg/kg; in short: as §2
[13] = Antimetastatic activity against HGF/TGF-beta/CXCR4/MMP2 expressing human OMM 2.3 cells xenografted in nude mouse eye assessed as decrease in number of hepatic micrometastases at 10 mg/kg, ip administered 3 days after tumor implantation QD for 28 days by hematoxylin and eosin staining; type: functional; design: scale not given: the % may be the effect or the level left; settings: route intraperitoneal
In short: (§4)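 Female nude mice, 10/group; 1×10^6 OMM2.3 cells into posterior chamber of right eye day 0. Daily i.p. dosing (10 mg/kg or 300 µg/kg in 0.1 mL 45% cyclodextrin) from day 3; vehicle controls; tumor eyes enucleated day 7. Day 28 livers formalin-fixed, H&E; micrometastases (<100 µm) counted in six central sections, averaged per section.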

Mus musculus [14] = assay: Protection against bleomycin-induced lung injury in mouse assessed as decrease in interstitial structural distortion at 300 ug/kg, ip administered 1 day before bleomycin treatment and daily for 20 days by hematoxylin and eosin staining; type: functional, organism-based; in short: as §2
Mus musculus [15] = assay: Antiinflammatory activity in C57BL/6L mouse assessed as inhibition of carrageenan-induced paw edema at 300 ug/kg, ip administered 30 mins before carrageenan challenge measured after 76 hrs; type: functional, organism-based
[16] = Antimetastatic activity against HGF/TGF-beta/CXCR4/MMP2 expressing human OMM 2.3 cells xenografted in nude mouse eye assessed as decrease in number of hepatic micrometastases at 300 ug/kg, ip administered 3 days after tumor implantation QD for 28 days by hematoxylin and eosin staining; type: functional; design: scale not given: the % may be the effect or the level left; in short: as §4
MDA-MB-231 [17] = assay: Antiangiogenic activity against human MDA-MB-231 cells xenografted in nude mouse assessed as hemoglobin level at 300 ug/kg, sc measured after 10 days by […] plug assay; type: functional, organism-based; in short: as §3
Mus musculus [18] = assay: Protection against bleomycin-induced lung injury in mouse assessed as decrease in alveolar structural distortion at 300 ug/kg, ip administered 1 day before bleomycin treatment and daily for 20 days by hematoxylin and eosin staining; type: functional, organism-based; in short: as §2
Mus musculus [19] = assay: Protection against bleomycin-induced lung injury in mouse assessed as decrease in lung fibrosis at 300 ug/kg, ip administered 1 day before bleomycin treatment and daily for 20 days by hematoxylin and eosin staining; type: functional; design: scale not given: the % may be the effect or the level left; in short: as §2

C-C chemokine receptor type 5 (Homo sapiens), sequence (P51681 whole entry, looked up): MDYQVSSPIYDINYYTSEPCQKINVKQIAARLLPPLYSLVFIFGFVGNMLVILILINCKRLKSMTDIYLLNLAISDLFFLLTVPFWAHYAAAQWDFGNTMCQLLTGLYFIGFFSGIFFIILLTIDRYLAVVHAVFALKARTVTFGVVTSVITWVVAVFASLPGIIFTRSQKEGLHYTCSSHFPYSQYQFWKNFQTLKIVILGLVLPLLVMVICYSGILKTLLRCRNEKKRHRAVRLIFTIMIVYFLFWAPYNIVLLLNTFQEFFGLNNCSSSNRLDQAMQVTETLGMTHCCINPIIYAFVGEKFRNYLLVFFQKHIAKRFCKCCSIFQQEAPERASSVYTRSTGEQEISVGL
T1 sequence (P61073 whole entry): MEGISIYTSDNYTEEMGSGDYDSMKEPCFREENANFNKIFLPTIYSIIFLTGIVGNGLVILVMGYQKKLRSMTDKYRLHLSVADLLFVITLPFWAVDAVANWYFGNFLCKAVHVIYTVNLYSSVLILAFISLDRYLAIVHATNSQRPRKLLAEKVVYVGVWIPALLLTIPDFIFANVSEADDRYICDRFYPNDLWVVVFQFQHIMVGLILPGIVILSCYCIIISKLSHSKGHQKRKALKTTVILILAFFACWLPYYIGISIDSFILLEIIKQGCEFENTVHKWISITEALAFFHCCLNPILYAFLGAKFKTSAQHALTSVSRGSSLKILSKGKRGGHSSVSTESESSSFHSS

Structure (SMILES) | inhibition [1] [%] | EC [2] [nM] | inhibition [3] [%] | inhibition in vivo at 10 mg/kg (Mus musculus [4]) [%] | further results
c1cnc(NCc2ccc(CNc3ccccc3N3CCCC3)cc2)nc1 | 61 | 100 | 73 |  | 
c1ccc(NCc2ccc(CNc3ccccn3)cc2)nc1 |  |  |  |  | inhibition (Mus musculus [4]): Active; inhibition [5]: inactive; inhibition [6]: inactive; IC50 [7]: 1.8 nM
Fc1cnc(Cl)nc1NCc1ccc(CNc2ccnc(NCCN3CCOCC3)n2)cc1 | 84 | 1 | 100 | > 50 | half-life [8]: 15 min; Activity (Mus musculus [9]): Active; Activity (Mus musculus [10]): 55%; inhibition [5]: inactive; inhibition [6]: inactive; Activity (MDA-MB-231 [11]): 70%; Activity (Mus musculus [12]): Active; IC50 [7]: 0.8 nM; Activity [13]: 50%
CCOCCN1CCN(C(=O)c2cnc(NCc3ccc(CNc4ncc(F)cn4)cc3)nc2C(F)(F)F)CC1 | 34 | 1 | 95 | 20 | inhibition [5]: inactive; inhibition [6]: inactive; inhibition in vivo at 10 mg/kg (MDA-MB-231 [11]): > 30%; IC50 [7]: 5.4 nM
c1cnc(NCc2ccc(CNc3ccc(N4CCCC4)cc3)cc2)nc1 | 57 | 1 | 82 |  | 
Clc1cccc(NCc2ccc(CNc3ncccn3)cc2)n1 | 100 | 1 | 100 | > 50 | inhibition in vivo at 10 mg/kg (MDA-MB-231 [11]): > 30%
Fc1ccc(NCc2ccc(CNc3ccc(F)cn3)cc2)nc1 | 45 | 100 | 68 |  | 
Fc1ccccc1NCc1ccc(CNc2ncccn2)cc1 | 41 |  | 62 |  | 
c1ccc(NCc2ccc(CNc3ncccn3)cc2)nc1 | 58 | 100 | 64 |  | 
COc1nccc(NCc2ccc(CNc3ccnc(OC)n3)cc2)n1 | 24 | 10 | 65 |  | inhibition in vivo at 10 mg/kg (MDA-MB-231 [11]): > 30%
Clc1nc(Cl)nc(NCc2ccc(CNc3nc(Cl)nc(Cl)n3)cc2)n1 | 61 | 10 | 82 |  | 
Fc1cccc(NCc2ccc(CNc3ncccn3)cc2)n1 | 53 |  | 80 | > 50 | inhibition in vivo at 10 mg/kg (MDA-MB-231 [11]): > 30%
c1cnc(NCc2ccc(CNc3cccc(N4CCCC4)c3)cc2)nc1 | 41 | 10 | 78 |  | 
Fc1nccc(NCc2ccc(CNc3ccnc(F)n3)cc2)n1 | 65 | 1 | 81 |  | 
Fc1ccccc1NCc1ccc(CNc2ccccc2F)cc1 | 32 | 100 | 58 |  | 
Fc1cccc(NCc2ccc(CNc3cccc(F)n3)cc2)n1 | 55 | 100 | 85 |  | 
Fc1cnc(NCc2ccc(CNc3nccc(C(F)(F)F)n3)cc2)nc1 | 73 | 1 | 93 | 20 | inhibition in vivo at 10 mg/kg (MDA-MB-231 [11]): > 30%
N=C(N)NCCC[C@H](NC(=O)[C@@H]1CSSC[C@H](NC(=O)[C@H](Cc2ccc3ccccc3c2)NC(=O)[C@H](CCCNC(=N)N)NC(=O)[C@@H](N)CCCNC(=N)N)C(=O)N[C@@H](Cc2ccc(O)cc2)C(=O)N[C@@H](CCCNC(N)=O)C(=O)N[C@@H](CCCCN)C(=O)N[C@H](CCCCN)C(=O)N2CCC[C@H]2C(=O)N[C@@H](Cc2ccc(O)cc2)C(=O)N[C@@H](CCCNC(=N)N)C(=O)N[C@@H](CCCNC(N)=O)C(=O)N1)C(N)=O (H-RR[2Nal]CY[Cit]K[dK]PYR[Cit]CR-NH2; disulfide 4-13) |  |  |  |  | Activity (Mus musculus [14]): Active; inhibition (Mus musculus [15]): Active; Activity [16]: 50%; inhibition (MDA-MB-231 [17]): Active; Activity (Mus musculus [18]): Active; Activity (Mus musculus [19]): 85%
Fc1cnc(NCc2ccc(CNc3ncc(F)cn3)cc2)nc1 | 75 | 1 | 75 |  | 
c1ccc(NCc2ccc(CNc3ncccn3)cc2)cc1 |  |  |  | 20 | 
c1ccc(NCc2ccc(CNc3ccccc3)cc2)cc1 | 54 |  | 64 |  | 
COc1ncc(F)c(NCc2ccc(CNc3nc(OC)ncc3F)cc2)n1 | 77 | 1 | 100 | 20 | 
Clc1ccc(NCc2ccc(CNc3ncccn3)cc2)nc1 | 82 | 10 | 100 | 20 | 

Source: ChEMBL document CHEMBL1799970, “Dipyrimidine amines: a novel class of chemokine receptor type 4 antagonists with high specificity” (J Med Chem, 2010)
